Laboratory results published in PMC2630402 (Journal of medicinal chemistry, 2008).
Read-outs that look alike come from different tables or passages of the source.

Tests used:
[1] = tested on: αvβ6-positive (DX3puroβ6) tumor; details: DX3puroβ6 xenograft, 1 hour after injection, n = 3/tracer; data for 1 taken from ref 8; cited from earlier work
[2] = tested on: αvβ6-positive (DX3puroβ6) tumor; test: Biodistribution in mice bearing paired αvβ6-positive; type: in vivo, male athymic nude mice; details: for uptake in the αvβ6-positive tumor: DX3puroβ6 xenograft, 1 hour after injection; for uptake in the αvβ6-positive tumor / level of activity in the urine: n = 3/tracer; for level of activity in the urine: male athymic nude mice
Outline: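 Test compounds were 18F-labeled αvβ6-targeting peptides carrying different prosthetic groups. Radioactivity in healthy tissues and in both tumors was measured 1 h after injection and expressed as % ID/g, the percent of injected radioactive dose per gram of tissue. There were 3 mice per tracer.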

| Substance | uptake in the αvβ6-positive tumor [1] | uptake in the αvβ6-positive tumor [2] | level of activity in the urine ([2]; biodistribution, 1 h p.i.) | levels of radioactivity in the kidneys and the liver ([2]; biodistribution, 1 h p.i., compared with 1 and 2) |
| --- | --- | --- | --- | --- |
| [^18F]FBA-A20FDMV2 [compound 1] | 0.66 ± 0.09 % ID/g |  |  |  |
| [^18F]FPA-A20FDMV2 [compound 2] |  | 1.18 ± 0.28 % ID/g | 311 ± 133 % ID/g |  |
| [^18F]FC5-A20FDMV2 [compound 3] |  | 1.01±0.09 % ID/g | 501 ± 332 % ID/g | moderately increased |
